Source: PubChem BioAssay
Tb MetRS inh = blocks T. brucei methionyl-tRNA synthetase activity; AID 624268; inhibition, % at 11.9 µM; purified T. brucei MetRS, ATP depletion, Kinase-Glo luminescence; actives 0.4% (n = 360,000);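 active = inhibition above a per-plate cutoff of the control wells' mean inhibition plus 3 SD, cut at about 5.5% in these data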;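 note: 0% = DMSO wells median and 100% = median of wells with control inhibitor compound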
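technique = Kinase-Glo luminescence, ATP depletion format | system = purified MetRS (methionyl-tRNA synthetase) enzyme from Trypanosoma brucei | timing = 15 min preincubation, 2 h reaction, all 25 °C | evaluation = percent inhibition versus plate control medians | dosing = single dose, 11.9 µM final nominal, 0.9% final DMSO | also added = substrates ATP, L-methionine and bulk Escherichia coli tRNA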
IDE cell activ = IDE (human) activation, cell-based; P14735; HEK cells, FAbeta-B cleavage, fluorescence polarization; 0% vehicle, 100% cell-free pure enzyme wells; activation, % at 5.96 µM; actives 0.073% (n = 340,000); AID 493087;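 active = activation above the mean of all tested compounds plus 3 SD, set per screening campaign, cut at about 17% in these data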
IDE cell inh = inhibitors of human insulin-degrading enzyme in cells; HEK cells, FAbetaB cleavage, fluorescence polarization; inhibition, % at 5.59 µM; actives 0.41% (n = 320,000); AID 434962;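 active = percent inhibition above the average of all tested compounds plus 3 SD, set per screening campaign, cut at about 16% in these data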;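 note: IDE supplied by intact live HEK cells; FP after avidin binding of uncleaved biotin substrate so inhibition keeps polarization high; 0% = DMSO wells and 100% = 60 µM reference IDE inhibitor Ii1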
TPT1 inh = blocks Candida albicans tRNA 2'-phosphotransferase | recombinant caTPT1, FP RNA substrate dephosphorylation | inhibition, % at 5 µM | actives 0.81% (n = 300,000) | AID 1962;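 active = inhibition above the mean of all tested compounds plus 3 SD, set per screening campaign, cut at about 24% in these data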;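 note: plate controls were DMSO alone for no effect and ferristatin control at 100 nM for full effect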
HNF4A DNA FP = change in binding of human HNF4 alpha to DNA; actives 0.3% (n = 360,000); activity change, % at 10 µM; AID 1224865; P41235; HNF4a-FITC DNA binding, fluorescence polarization, 1 h; in the data active = activity change above about 30%, passing the limit was not always enough
CSN deneddyl inh = CSN deneddylation inhibition. Q92905. Purified CSN, SCF-Nedd8-OG deneddylation, fluorescence polarization. inhibition, % at 12.5 µM. actives 0.38% (n = 360,000). AID 651999;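 active = pattern-corrected inhibition above about 35%, with an unprinted fluorescence ratio check between 0.5 and 1.5, limit read from the data, passing the limit was not always enough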;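 note: 0% = enzyme with substrate and 100% = substrate without enzyme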
Target sequence (Q92905 whole entry, looked up, one chain of several): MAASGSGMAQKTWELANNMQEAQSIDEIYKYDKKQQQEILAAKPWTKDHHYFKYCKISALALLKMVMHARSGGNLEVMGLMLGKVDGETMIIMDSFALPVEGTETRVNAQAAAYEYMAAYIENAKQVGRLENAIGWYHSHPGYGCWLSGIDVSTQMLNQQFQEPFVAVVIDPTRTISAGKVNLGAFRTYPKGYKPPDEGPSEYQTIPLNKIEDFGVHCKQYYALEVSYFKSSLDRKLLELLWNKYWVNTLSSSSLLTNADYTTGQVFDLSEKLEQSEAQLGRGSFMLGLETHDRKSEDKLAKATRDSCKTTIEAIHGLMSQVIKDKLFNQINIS
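Schedule: reaction 90 min, room temperature / Assay system: HEK293T-derived human Csn5 enzyme / Input: Csn5 at 0.24 nM final / Measure: inhibition of Csn5 cleavage, % / Control set: substrate-only high control, full reaction low control / Technique: fluorescence polarization of the substrate / Buffer or medium: Tris/NaCl/DTT buffer, pH 7.5 / Reagent: SCFSkp2-Nedd8OG substrate at 10 nM final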
IDE inh confirm = cellular human IDE inhibition, confirmation; shares compounds with IDE cell inh; HEK cells, FAbetaB cleavage, fluorescence polarization; inhibition, % at 5.59 µM; actives 51% (n = 1,200); AID 435028;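 active = mean inhibition across triplicate wells above the cutoff set by the earlier primary insulin-degrading enzyme screen, cut at about 16% in these data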;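 note: 0% = DMSO wells and 100% = 60 µM reference IDE inhibitor Ii1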
HEK293 tox = kills HEK cells in IDE inhibitor counter-screen. shares compounds with IDE cell inh. HEK293 cytotoxicity, ATP luminescence. inhibition, % at 5.59 µM. actives 28% (n = 1,200). AID 449730; in the data active = inhibition above about 22%;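 note: 0% = vehicle wells and 100% = reference cytotoxic drug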
* marks the source's active call; other numbers are inactive results; . = no result shown. An excerpt weighted towards active compounds, which were near 1.7% of everything screened.

SMILES	Tb MetRS inh	IDE cell activ	IDE cell inh	TPT1 inh	HNF4A DNA FP	CSN deneddyl inh	IDE inh confirm	HEK293 tox
CC(=O)NC(c1ccco1)c1cc(Cl)c2ccccc2c1O (stereo not given)	1	-7	36*	.	-1	0	11	6
CSCCC(NC(=O)c1ccco1)C(=O)NCc1ccc2c(c1)OCO2 (stereo not given)	0	1	.	.	0	-3	.	.
COc1cc(/C=C/C(=O)c2ccc(NS(=O)(=O)c3ccc(C)cc3)cc2)cc(OC)c1O	2	-23	27*	16	0	9	56*	45*
Cc1c(OC(C)C(=O)NCc2ccncc2)ccc2c3c(c(=O)oc12)CCCC3 (stereo not given)	1	-38	19*	0	2	-3	17*	18
CCOc1cccc(C(=O)Nc2nc(-c3ccc(S(=O)(=O)N4CCOCC4)cc3)cs2)c1	0	-16	23*	0	-1	3	9	38*
O=C(Cn1sc2ccccc2c1=O)Nc1ccccc1	-1	.	.	.	-1	-5	.	.
Cc1nc2ncnn2c(N2CCCC(C(=O)Nc3ccc4c(c3)CCC4)C2)c1C (stereo not given)	-1	-34	17*	0	-1	2	12	44*
Cc1cccc(-n2c(O)c(C=Nc3ccccc3-c3n[nH]c(=S)[nH]c3=O)c3ccccc3c2=O)n1	2	-30	22*	0	-4	3	17*	2
O=c1c2ccccc2sn1-c1ccc(F)cc1	0	-23	60*	.	5	7	18*	64*
Cc1ccc(F)cc1NC(=O)COC(=O)C1CCN(c2ccc(C(F)(F)F)cn2)CC1	0	0	3	-3	3	2	.	.
COc1ccc(NC(=O)c2sc3nc(-c4cccnc4)ccc3c2N)cc1OC	-1	-4	19*	20	75	37	13	18
COc1ccc(-n2c(SCC(=O)Nc3nccs3)nc3sc4c(c3c2=O)CCN(C)C4)cc1	0	-5	8	11	6	0	.	.
O=C(NC1CCCCC1)C1CCN(S(=O)(=O)c2cccc3nsnc23)CC1	0	5	1	-1	-2	0	.	.
Cc1cc(C)cc(NC(=O)Cn2cc3c(n2)CCCCC3)c1	.	.	-5	1	.	.	.	.
Cc1c(N)c(C(C)(C)C)cc(C(C)(C)C)c1[N+](=O)[O-]	-1	-2	-3	2	2	3	.	.
Cc1sc2ncnc(N3CCC(C(=O)NNC(=O)COc4ccc(Br)cc4)CC3)c2c1C	0	-10	22*	-1	2	0	13	11
O=C1/C(=C/c2cccs2)COc2ccccc21	-1	-1	3	-3	2	7	.	.
Cc1sc2nc(C)n(/N=C/c3ccccc3)c(=O)c2c1C	0	-11	16*	-4	-7	-4	10	13
O=C(NCc1cccs1)C1C(=O)Nc2ccccc2C(=O)N1Cc1ccccc1 (stereo not given)	0	.	.	.	6	4	.	.
Cc1ccc(N2CC(C(=O)N3CCC(C(=O)Nc4ccc(Br)cc4)CC3)CC2=O)cc1 (stereo not given)	0	-7	17*	0	0	3	7	12
O=C(NNC(=O)c1cccnc1)Nc1ccc(Cl)c(Cl)c1	0	1	-2	-3	2	-3	.	.
CN(C)S(=O)(=O)c1cccc(NC(=O)c2ccc(Sc3nncn3C)c([N+](=O)[O-])c2)c1	0	3	-5	1	-3	-1	.	.
CC(=O)CCC(=O)N1CCC(n2nccc2NC(=O)c2ccccc2C)CC1	-1	2	3	0	0	0	.	.
Cc1cccc(C(=O)NCC(c2ccc(F)cc2)N2CCOCC2)c1 (stereo not given)	-1	6	16*	-2	1	-1	7	7
Cc1cc(=O)[nH]c(/N=C(\N)Nc2cccc3ccccc23)n1	0	-35	16*	-2	-3	19	7	13
SMILES	Tb MetRS inh	IDE cell activ	IDE cell inh	TPT1 inh	HNF4A DNA FP	CSN deneddyl inh	IDE inh confirm	HEK293 tox
O=C(C[C@H]1C(=O)N(c2ccc(Br)cc2)C[C@@H]1Cc1ccccc1)Nc1ccccc1	0	.	.	.	3	2	.	.
CC(=O)N1c2ccc(S(=O)(=O)N3CCC(C(=O)N4CCN(c5ccc(Cl)cc5)CC4)CC3)cc2CC1C (stereo not given)	1	-22	20*	-2	-5	-5	10	38*
Cn1c(SCC(=O)OC2CCCCC2)nnc1-c1ccco1	-1	-7	19*	1	2	0	5	13
O=C(O)c1ccc2c(=O)n3c(nc2c1)/C(=C/c1cccc(Cl)c1Cl)CCCC3	0	1	18*	-3	0	-4	3	1
Cc1cccc(S(=O)(=O)Nc2cccc3c2C(=O)c2ccccc2-3)c1	-1	-38	50*	12	-1	7	41*	16
O=[N+]([O-])c1cc(Cl)c(Cl)c(Cl)c1Cl	-1	2	1	.	1	-1	.	.
COC(=O)C1=C(C)N(c2ccc(F)cc2)/C(=C/c2ccc(O)cc2)C1=O	0	-40	20*	-1	4	4	76*	12
CCOc1ccccc1CN1CCNC(=O)C1CC(=O)N(C)C1CCOCC1 (stereo not given)	0	1	1	-4	7	7	.	.
CCN(Cc1ccccc1)C(=O)COC(=O)c1cc(=O)[nH]c2ccccc12	-1	6	-1	-1	-1	4	.	.
Cc1c(-c2cccc(Cl)c2)nc2ccccc2c1C(=O)OCC(=O)Nc1ccc2c(c1)OCO2	0	-4	17*	5	-1	-2	0	23*
O=C(Nc1nc([C@@H]2O[C@H](CO)[C@@H](O)[C@H](O)[C@H]2O)cs1)NC(c1ccccc1)c1ccccc1	0	.	.	.	2	-4	.	.
COc1ccccc1-[n+]1c(C)cc(/C=C2\Sc3ccccc3N2C)cc1C	0	-70	52*	123*	55*	22	104*	113*
COc1cc(/C=C/C(=O)OCC(=O)NCc2ccco2)ccc1O	0	10	-5	0	0	-6	.	.
C=CCN1C(=O)/C(=C2/Sc3ccccc3N2CC)SC1=S	-2	-1	-3	5	-1	2	.	.
CCn1c(-c2cc(-c3ccccc3OC)nc3ccccc23)n[nH]c1=S	-1	-23	16*	-2	5	-4	10	8
O=C(c1sc2cc(Cl)ccc2c1Cl)N1CCN(CCc2ccccn2)CC1	0	0	-4	-2	-4	1	.	.
